Measurements from different studies.
Lines come from different studies, so protocols differ.
Target: Cyclin-dependent kinase-like 2 (CDKL2, Homo sapiens, UniProt Q92772)
Residues used in one study (Q92772 1-493): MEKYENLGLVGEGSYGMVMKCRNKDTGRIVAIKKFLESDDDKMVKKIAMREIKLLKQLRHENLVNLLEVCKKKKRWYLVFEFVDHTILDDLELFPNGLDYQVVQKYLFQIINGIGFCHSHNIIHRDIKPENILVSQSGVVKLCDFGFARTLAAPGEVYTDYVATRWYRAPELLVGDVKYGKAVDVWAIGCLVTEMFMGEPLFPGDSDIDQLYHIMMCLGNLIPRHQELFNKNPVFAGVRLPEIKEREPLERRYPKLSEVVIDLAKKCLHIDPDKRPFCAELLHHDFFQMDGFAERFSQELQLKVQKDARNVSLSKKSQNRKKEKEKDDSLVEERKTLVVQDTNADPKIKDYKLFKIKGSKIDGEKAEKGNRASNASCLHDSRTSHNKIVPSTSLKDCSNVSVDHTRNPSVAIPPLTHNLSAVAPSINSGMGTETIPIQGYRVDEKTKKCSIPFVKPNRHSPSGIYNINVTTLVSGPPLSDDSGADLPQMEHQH

For `O=C(c1ccc(Nc2ncc(Cl)c(-c3cc4ccccc4s3)n2)cc1)N1CCC(N2CCCC2)CC1`, the remaining binding was 2.4% (binding, competition with immobilised ligand; 1 µM).
With `N[C@@H]1CCN(c2nccc(-c3cnn4ncccc34)n2)C1` the remaining binding was 100% (binding; 1 µM).
`CN(c1ccnc(CNc2nc(Nc3ccc4c(c3)CC(=O)N4)ncc2C(F)(F)F)n1)S(C)(=O)=O` gave a remaining binding of 84% (cell-free assay, competition with immobilised ligand; 1 µM).
`CC1CCCN1c1nccc(-c2cnn3ncccc23)n1` (stereo not shown) gave a remaining binding of 100% (binding; 1 µM).
With `O=C(NCC1CCOCC1)c1n[nH]cc1NC(=O)c1c(F)cccc1F` the remaining binding was 93% (binding, competition with immobilised ligand; 1 µM).
`O=C(Nc1cccnn1)N1CC(C/C=C/c2cncc(Oc3ccc(C(F)(F)F)cn3)n2)C1` gave a remaining binding of 100% (cell-free assay, competition with immobilised ligand; 1 µM).
`FC(F)(F)Oc1cccc(-c2cnc3ccc(-c4ccncc4)nn23)c1` has a remaining binding of 67% (cell-free assay, competition with immobilised ligand; 5 µM).
`CS(=O)(=O)N1CCCC(NC(=O)[C@H](CCC2CCCCC2)NC(=O)c2ccc(CNC(=O)c3cnc4ccccn34)cc2)C1` (stereo partly shown) has a remaining binding of 85% (cell-free assay, competition with immobilised ligand; 0.1 µM).
`F[C@@H]1CCN(c2nccc(-c3cnn4ncccc34)n2)C1` gave a remaining binding of 100% (binding; 1 µM).
`Cc1cnc(Nc2ccc(C(=O)N3CCC(N4CCCC4)CC3)cc2)nc1-c1cc2ccccc2s1` has a remaining binding of 12% (binding, competition with immobilised ligand; 1 µM).
The remaining binding of `CS(=O)(=O)N1CCCC(NC(=O)[C@H](CCC2CCCCC2)NC(=O)c2ccc(CNc3ncnc4c3nnn4-c3ccccc3)cc2)C1` (stereo partly shown) is reported as 100% (cell-free assay, competition with immobilised ligand; 0.1 µM).
For `O=C(c1ccc(Nc2ncc(Cl)c(-c3ccc(Cl)s3)n2)cc1)N1CCC(N2CCCC2)CC1`, the remaining binding was 2.3% (binding, competition with immobilised ligand; 1 µM).
`CN(C)c1nccc(-c2cnn3ncccc23)n1` has a remaining binding of 100% (binding; 1 µM).
With `C=CC(=O)N1CCC(C(=O)NCC(=O)N2CCN(c3nc(-c4cnc(N)nc4C(F)F)nc(N4CCOCC4)n3)CC2)CC1` the remaining binding was 100% (binding, competition with immobilised ligand; 1 µM).
The remaining binding of `COc1cnc(Nc2cccc(S(N)(=O)=O)c2)nc1N1CCN(c2ccccc2)C(=O)C1` is reported as 98% (binding, competition with immobilised ligand; 1 µM).
`COc1ncc2cc3ccccc3nc2c1C#N` gave a remaining binding of 90% (binding, competition with immobilised ligand; 5 µM).
For `C[C@H]1CCN(c2nccc(-c3cnn4ncccc34)n2)C1`, the remaining binding was 100% (binding; 1 µM).
`Cn1cc(Cl)c2c(Oc3c(F)cc(Nc4cc(Cl)nc(N)n4)cc3F)ccnc21` has a remaining binding of 100% (cell-free assay, competition with immobilised ligand; 0.1 µM).
With `CN(C)c1ncc(F)c(-c2cnn3ncccc23)n1` the remaining binding was 89% (binding; 1 µM).
`C[C@@H](c1ccc(-n2cnc3c(N)ncnc32)cc1)N1CCc2nn(C)c(Cc3ccccc3)c2C1=O` has a remaining binding of 67% (binding, competition with immobilised ligand; 0.1 µM).
The remaining binding of `COc1ccnn2ncc(-c3ccnc(N(C)C)n3)c12` is reported as 91% (binding; 1 µM).
`CO[C@@H](C)c1c(Nc2ccc([C@@H](N(C)C(=O)C3CCS(=O)(=O)CC3)C(F)(F)F)cc2)cnc2cc(Cl)nn12` gave a remaining binding of 88% (cell-free assay, competition with immobilised ligand; 1 µM).
